In ChEMBL document CHEMBL1132567, “Structure-activity studies of conantokins as human N-methyl-D-aspartate receptor modulators” (J Med Chem, 1999) one finds IC50 data, which are given here for 10 compounds.

In assay [1] the target is Glutamate [NMDA] receptor. As to the kind of experiment: The compound was tested for the inhibitory activity against N-methyl-D-aspartate glutamate receptor from mid-frontal region of human brain by measuring spermine-enhanced [3H]- MK-801 binding. In short, it runs like this: (§1)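 Crude synaptosomal membranes from the named human brain region, frozen at -70°C, then washed in water and in 5 mM Tris-HCl pH 7.4. Duplicate tubes at room temperature held membranes (about 0.25 mg/mL protein), 30 μM spermine, 2 nM [3H]MK-801 and peptide at 10^-9–10^-4 M, without added Ca2+ or with 1.5 mM CaCl2. Nonspecific binding was taken with 3 μM unlabeled MK-801. After 45 min, samples were filtered onto GF/B and counted by scintillation.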

For assay [2], the target named is Glutamate [NMDA] receptor. Description: The compound was tested for the inhibitory activity against N-methyl-D-aspartate glutamate receptor from sensorimotor gyri region of human brain by measuring spermine-enhanced [3H]- MK-801 binding. In short, it runs like this: as §1
In assay [3] the target is Glutamate [NMDA] receptor. Description: The compound was tested for the inhibitory activity against N-methyl-D-aspartate glutamate receptor from superior temporal region of human brain by measuring spermine-enhanced [3H]- MK-801 binding. In short, it runs like this:
as §1

Starred links: 1 amine or outer side, 2 acyl side, 3 side chain; linkers in the order of their positions; H or OH if unused. Positions of bridges follow the written chain, without caps; N, C: chain ends. Non-standard residues stand in square brackets, D forms with d. Residues, ends and D or L forms follow the SMILES beside them. X1 = NC(=O)CC[C@@H](C(=O)[*:2])[C@H](CC(N)=O)N[*:1]; NMeN = CN[C@@H](CC(N)=O)C(=O)O

As for `CC[C@H](C)[C@H](NC(=O)[C@H](CC(C)C)NC(=O)[C@H](CCC(=O)O)NC(=O)[C@H](CCC(N)=O)NC(=O)[C@H](CC(N)=O)NC(=O)[C@H](CCCCN)NC(=O)[C@H](CCC(N)=O)NC(=O)[C@H](CC(C)C)NC(=O)[C@H](CCC(=O)O)NC(=O)[C@H](CCC(=O)O)NC(=O)[C@H](CCC(=O)O)NC(=O)CN)C(=O)N[C@@H](CCCN=C(N)N)C(=O)N[C@@H](CCC(=O)O)C(=O)N[C@@H](CCCCN)C(=O)N[C@@H](CO)C(=O)N[C@@H](CC(N)=O)C(N)=O`, in assay [1], the 50% inhibitory concentration (IC50) was found to be 11000 nM.
For the compound `CC[C@H](C)[C@H](NC(=O)[C@H](CC(C)C)NC(=O)[C@H](CCC(=O)O)NC(=O)[C@H](CCC(N)=O)NC(=O)[C@H](CC(N)=O)NC(=O)[C@H](C)NC(=O)[C@H](CCC(N)=O)NC(=O)[C@H](CC(C)C)NC(=O)[C@H](CCC(=O)O)NC(=O)[C@H](CCC(=O)O)NC(=O)[C@H](CCC(=O)O)NC(=O)CN)C(=O)N[C@@H](CCCN=C(N)N)C(=O)N[C@@H](CCC(=O)O)C(=O)N[C@@H](CCCCN)C(=O)N[C@@H](CO)C(=O)N[C@@H](CC(N)=O)C(N)=O`, the 50% inhibitory concentration (IC50) was 766 nM in assay [2], 1680 nM in assay [3] and 3360 nM in assay [1].
In the same order, the values of `CC[C@@H](C)[C@H](NC(=O)[C@H](CC(C)C)NC(=O)[C@H](CCC(=O)O)[C@H](CCC(N)=O)NC(=O)[C@H](CC(N)=O)NC(=O)[C@H](CCC(=O)O)NC(=O)[C@H](CCC(N)=O)NC(=O)[C@H](CC(C)C)NC(=O)[C@H](CCC(=O)O)NC(=O)[C@H](CCC(=O)O)NC(=O)[C@H](CCC(=O)O)NC(=O)CN)C(=O)N[C@@H](CCCN=C(N)N)C(=O)N[C@@H](CCC(=O)O)C(=O)N[C@@H](CCCCN)C(=O)N[C@@H](CO)C(=O)N[C@@H](CC(N)=O)C(N)=O` are 59 nM, 21 nM and 69 nM.
The like results for H-GEEEYQKNQELIREKSN-NH2 were, in that order, 47 nM, 56 nM and 99 nM.
For `CC[C@H](C)[C@@H]1NC(=O)[C@H](CC(C)C)NC(=O)[C@@H](NC(=O)[C@H](CCC(N)=O)[C@H](CC(N)=O)NC(=O)[C@H](C)NC(=O)[C@H](CCC(N)=O)NC(=O)[C@H](CC(C)C)NC(=O)[C@H](CCC(=O)O)NC(=O)[C@H](CCC(=O)O)NC(=O)[C@H](CCC(=O)O)NC(=O)CN)CCC(=O)NCCCC[C@@H](C(=O)N[C@@H](CCC(=O)O)C(=O)N[C@@H](CCCCN)C(=O)N[C@@H](CO)C(=O)N[C@@H](CC(N)=O)C(N)=O)NC1=O` (H-GEEELQA[X1]ELIKEKSN-NH2; lactam 9-12), the concentration for half-maximal inhibition (IC50) in assay [1] was > 20000 nM.
Still for that read-out and setting: as for `CSCC[C@H](NC(=O)[C@H](CCCCN)NC(=O)[C@H](CCC(N)=O)NC(=O)[C@H](Cc1ccc(O)cc1)NC(=O)[C@H](CCC(=O)O)NC(=O)[C@H](CCC(=O)O)NC(=O)[C@H](CCC(=O)O)NC(=O)CN)C(=O)N[C@@H](CC(C)C)C(=O)N[C@@H](CCC(=O)O)C(=O)N(C)[C@@H](CC(N)=O)C(=O)N[C@@H](CC(C)C)C(=O)N[C@@H](CCCN=C(N)N)C(=O)N[C@@H](CCC(=O)O)C(=O)N[C@@H](C)C(=O)N[C@@H](CCC(=O)O)C(=O)N[C@H](C(=O)N[C@@H](CCCCN)C(=O)N[C@@H](CCCCN)C(=O)N[C@@H](CC(N)=O)C(=O)N[C@@H](C)C(N)=O)C(C)C` (H-GEEEYQKMLE[NMeN]LREAEVKKNA-NH2), the figure is 125 nM; as for `CC[C@@H](C)[C@H](NC(=O)[C@H](CC(C)C)NC(=O)[C@@H]1CCC(=O)NCCCC[C@H](NC(=O)[C@H](CCC(N)=O)NC(=O)[C@H](CC(C)C)NC(=O)[C@H](CCC(=O)O)NC(=O)[C@H](CCC(=O)O)NC(=O)[C@H](CCC(=O)O)NC(=O)CN)C(=O)N[C@@H](CC(N)=O)C(=O)N[C@H](CCC(N)=O)C(=O)N1)C(=O)N[C@@H](CCCN=C(N)N)C(=O)N[C@@H](CCC(=O)O)C(=O)N[C@@H](CCCCN)C(=O)N[C@@H](CO)C(=O)N[C@@H](CC(N)=O)C(N)=O`, 8480 nM.
On to H-GEEEYQANQELIREKSN-NH2, for which the concentration for half-maximal inhibition (IC50) in assay [2] was 475 nM; in assay [3] it was 570 nM; in assay [1], 546 nM.
On to H-GEEELQEDQELIREKSD-NH2, for which the IC50 in assay [2] was 18 nM; in assay [3], 9 nM; in assay [1] it was 20 nM.
The like results for H-GEEELQEN-NH2 were, in that order, 58 nM, 23 nM and 94 nM.

For orientation: IC50 means the concentration that inhibits the measured activity by half.
